Data reported in ChEMBL document CHEMBL1132712, “Bisphosphonate prodrugs: synthesis and in vitro evaluation of novel clodronic acid dianhydrides as bioreversible prodrugs of clodronate” (J Med Chem, 1999).

Legend:
[1] = (§1) Rate data for enzymatic hydrolysis in 80% human serum at pH 7.4; Completely hydrolyzed during 1 min; assay type: ADME; conditions: pH 7.4, 1 min
[2] = The apparent partition coefficient at pH 2.0; assay type: physicochemical; conditions: octanol/water
Method in brief: (§2)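 1-Octanol/phosphate buffer (50 mM, μ = 0.15) at pH 2.0 or 7.4. Prodrug (0.8–1.5 mg) in 1.0 mL buffer shaken with 5.0 mL octanol, 1 h at pH 7.4 or 5 min at pH 2.0. Phases separated by centrifugation. Aqueous concentration measured by HPLC before and after shaking. Triplicate, mean reported.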

Homo sapiens = organism: Homo sapiens; assay: as §1; assay type: ADME, organism-based; conditions: pH 7.4, 1 min
[3] = The aqueous solubility in phosphate buffer; assay type: physicochemical; conditions: read-out: S
Method in brief: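 Excess solid added to phosphate buffer (50 mM, μ = 0.15, pH 7.4) at room temperature and vortexed 30 min. pH checked and adjusted during solubilization. Suspension centrifuged and filtered (0.45 membrane). Filtrate quantified by HPLC.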

[4] = The apparent partition coefficient at pH 7.4; assay type: physicochemical; conditions: octanol/water; method in brief: as §2
[5] = Rate data in phosphate buffer at pH 2.0; assay type: ADME
Method in brief: (§3)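 Chemical hydrolysis at 37 °C in phosphate buffer (50 mM, μ = 0.15) at pH 2.0 or 7.4. Prodrug (12 mg) dissolved in preheated buffer. Samples withdrawn at intervals and assayed by HPLC. Pseudo-first-order rate constants calculated from the buffer hydrolysis data.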

[6] = Rate data in phosphate buffer at pH 7.4; assay type: ADME; method in brief: as §3
[7] = (§4) Rate data for enzymatic hydrolysis in 80% human serum at pH 7.4; assay type: ADME
[8] = as §4; assay type: ADME, organism-based

Structure (SMILES) | K obs [1] | logD [2] | T1/2 (Homo sapiens) | solubility [3] [mg/mL] | logD [4] | K obs [5] [min⁻¹] | half-life [5] [h] | K obs [6] [min⁻¹] | half-life [6] [h] | K obs [7] [min⁻¹] | half-life [8] [h]
CCCC(=O)OP(=O)([O-])C(Cl)(Cl)P(=O)([O-])OC(=O)CCC.[Na+].[Na+] | Completely hydrolyzed during 1 min | -1.9 | Completely hydrolyzed during 1 min | 172 | -2.3 | 0.014 | 0.817 | 0.00037 | 31.3 |  | 
CC(C)(C)C(=O)OP(=O)([O-])C(Cl)(Cl)P(=O)([O-])OC(=O)C(C)(C)C.[Na+].[Na+] |  | -2 |  | 23.5 | -2.3 | 0.0013 | 8.6 | 0.000015 | 790 | 0.0035 | 3.3
CC(=O)OP(=O)([O-])C(Cl)(Cl)P(=O)([O-])OC(C)=O.[Na+].[Na+] | Completely hydrolyzed during 1 min | -1.4 | Completely hydrolyzed during 1 min | 190 | -2.2 | 0.016 | 0.75 | 0.00076 | 15.2 |  | 
O=C(OP(=O)([O-])C(Cl)(Cl)P(=O)([O-])OC(=O)c1ccccc1)c1ccccc1.[Na+].[Na+] | Completely hydrolyzed during 1 min | -1.5 | Completely hydrolyzed during 1 min | 6 | -2.3 | 0.00004 | 286 | 0.000049 | 235 |  | 
